system: Influenza B virus; assay: Antiviral activity against influenza B virus infected in dog MDCK cells assessed as reduction in virus-induced cytopathic effect incubated for 3 to 6 days by light microscopic analysis; type: functional, organism-based; conditions: not given
Procedure, shortened: (§1)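 MDCK cells, subconfluent, received influenza A or B virus together with serial compound dilutions. Incubated 3–6 days at 35 °C.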

SMILES | EC50
CCCN1C(=O)CS/C1=N\NC(=O)c1[nH]c2ccc(F)cc2c1-c1ccccc1 | > 100 µg/mL

system: Felid alphaherpesvirus 1; assay: Antiviral activity against Feline herpesvirus infected in cat CRFK cells assessed as reduction in virus-induced cytopathic effect incubated for 3 to 6 days by light microscopic analysis; type: functional, organism-based; conditions: Felid alphaherpesvirus 1, CRFK

SMILES | EC50
CCCN1C(=O)CS/C1=N\NC(=O)c1[nH]c2ccc(F)cc2c1-c1ccccc1 | > 100 µg/mL

system: Vesicular stomatitis virus; assay: Antiviral activity against Vesicular stomatitis virus infected in human HeLa cells assessed as reduction in virus-induced cytopathic effect incubated for 3 to 6 days by light microscopic analysis; type: functional, organism-based; conditions: not given
Procedure, shortened: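 CPE reduction assay: virus and serial compound dilutions added together to subconfluent HeLa (vesicular stomatitis, Coxsackie B4, respiratory syncytial) or Vero (Coxsackie B4, Sindbis, Punta Toro) cultures. Incubated 3–6 days at 37 °C. Mean ± SEM of three independent tests.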

SMILES | EC50
CCCN1C(=O)CS/C1=N\NC(=O)c1[nH]c2ccc(F)cc2c1-c1ccccc1 | > 100 µg/mL

system: Coxsackievirus B4; assay: Antiviral activity against Human coxsackievirus B4 infected in African green monkey Vero cells assessed as reduction in virus-induced cytopathic effect incubated for 3 to 6 days by light microscopic analysis; type: functional, organism-based; conditions: Enterovirus B
Procedure, shortened: (§2)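 CPE reduction assay: virus and serial compound dilutions added together to subconfluent HeLa (vesicular stomatitis, Coxsackie B4, respiratory syncytial) or Vero (Coxsackie B4, Sindbis, Punta Toro) cultures. Incubated 3–6 days at 37 °C. […] Mean ± SEM of three independent tests.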

SMILES | EC50
CCCN1C(=O)CS/C1=N\NC(=O)c1[nH]c2ccc(F)cc2c1-c1ccccc1 | > 100 µg/mL

system: Human alphaherpesvirus 2; assay: Antiviral activity against Herpes simplex virus 2 infected in human HEL cells assessed as reduction in virus-induced cytopathic effect incubated for 3 to 6 days by light microscopic analysis; type: functional, cell-based; conditions: Human alphaherpesvirus 2, HEL

SMILES | EC50
CCCN1C(=O)CS/C1=N\NC(=O)c1[nH]c2ccc(F)cc2c1-c1ccccc1 | > 100 µg/mL

system: Feline coronavirus; assay: Antiviral activity against Feline coronavirus infected in cat CRFK cells assessed as reduction in virus-induced cytopathic effect incubated for 3 to 6 days by light microscopic analysis; type: functional, organism-based; conditions: Alphacoronavirus 1, CRFK

SMILES | EC50
CCCN1C(=O)CS/C1=N\NC(=O)c1[nH]c2ccc(F)cc2c1-c1ccccc1 | > 100 µg/mL

system: MT4; assay: Cytotoxicity against human MT4 cells assessed as reduction in cell viability incubated for 3 to 6 days by MTS assay; type: cell-based; conditions: time 3-6 day
Procedure, shortened: (§3)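 CRFK or MT4 cells were exposed to serial compound dilutions alongside the antiviral assays for 3–6 days at 37 °C.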

SMILES | CC50
CCCN1C(=O)CS/C1=N\NC(=O)c1[nH]c2ccc(F)cc2c1-c1ccccc1 | > 125 µg/mL

system: Influenza A virus; assay: Antiviral activity against influenza A virus infected in dog MDCK cells assessed as reduction in virus-induced cytopathic effect incubated for 3 to 6 days by light microscopic analysis; type: functional, organism-based; conditions: Influenza A virus, MDCK; procedure, shortened: as §1

SMILES | EC50
CCCN1C(=O)CS/C1=N\NC(=O)c1[nH]c2ccc(F)cc2c1-c1ccccc1 | > 100 µg/mL

system: Human immunodeficiency virus 1; assay: Antiviral activity against Human immunodeficiency virus 1 infected in human MT4 cells assessed as reduction in virus-induced cytopathic effect incubated for 3 to 6 days by light microscopic analysis; type: functional, organism-based; conditions: Human immunodeficiency virus 1, MT4

SMILES | EC50
CCCN1C(=O)CS/C1=N\NC(=O)c1[nH]c2ccc(F)cc2c1-c1ccccc1 | > 100 µg/mL

system: Human respirovirus 3; assay: Antiviral activity against Human parainfluenza virus 3 infected in African green monkey Vero cells assessed as reduction in virus-induced cytopathic effect incubated for 3 to 6 days by light microscopic analysis; type: functional, organism-based; conditions: Human respirovirus 3, Vero

SMILES | EC50
CCCN1C(=O)CS/C1=N\NC(=O)c1[nH]c2ccc(F)cc2c1-c1ccccc1 | > 100 µg/mL

system: Coxsackievirus B4; assay: Antiviral activity against Human coxsackievirus B4 infected in human HeLa cells assessed as reduction in virus-induced cytopathic effect incubated for 3 to 6 days by light microscopic analysis; type: functional, organism-based; conditions: Enterovirus B; procedure, shortened: as §2

SMILES | EC50
CCCN1C(=O)CS/C1=N\NC(=O)c1[nH]c2ccc(F)cc2c1-c1ccccc1 | > 100 µg/mL

system: Punta Toro virus; assay: Antiviral activity against Punta Toro virus infected in African green monkey Vero cells assessed as reduction in virus-induced cytopathic effect incubated for 3 to 6 days by light microscopic analysis; type: functional, organism-based; conditions: not given; procedure, shortened: as §2

SMILES | EC50
CCCN1C(=O)CS/C1=N\NC(=O)c1[nH]c2ccc(F)cc2c1-c1ccccc1 | > 100 µg/mL

system: Vaccinia virus; assay: Antiviral activity against Vaccinia virus infected in human HEL cells assessed as reduction in virus-induced cytopathic effect incubated for 3 to 6 days by light microscopic analysis; type: functional, organism-based; conditions: Orthopoxvirus vaccinia

SMILES | EC50
CCCN1C(=O)CS/C1=N\NC(=O)c1[nH]c2ccc(F)cc2c1-c1ccccc1 | > 100 µg/mL

system: Respiratory syncytial virus; assay: Antiviral activity against Respiratory syncytial virus infected in human HeLa cells assessed as reduction in virus-induced cytopathic effect incubated for 3 to 6 days by light microscopic analysis; type: functional, organism-based; conditions: not given; procedure, shortened: as §2

SMILES | EC50
CCCN1C(=O)CS/C1=N\NC(=O)c1[nH]c2ccc(F)cc2c1-c1ccccc1 | > 100 µg/mL

system: Human immunodeficiency virus 2; assay: Antiviral activity against Human immunodeficiency virus 2 infected in human MT4 cells assessed as reduction in virus-induced cytopathic effect incubated for 3 to 6 days by light microscopic analysis; type: functional, organism-based; conditions: Human immunodeficiency virus 2, MT4

SMILES | EC50
CCCN1C(=O)CS/C1=N\NC(=O)c1[nH]c2ccc(F)cc2c1-c1ccccc1 | > 100 µg/mL

system: not listed separately; assay: Cytotoxicity against human HEL cells assessed as changes in cell morphology incubated for 3 to 6 days by light microscopy; type: cell-based; conditions: time 3-6 day
Procedure, shortened: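 Human embryonic lung fibroblasts incubated with serial compound dilutions alongside the antiviral assays, 37 °C, 3–6 days. Morphology inspected by light microscopy; minimal cytotoxic concentration taken as lowest concentration giving minimal morphological change.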

SMILES | MCC
CCCN1C(=O)CS/C1=N\NC(=O)c1[nH]c2ccc(F)cc2c1-c1ccccc1 | > 100 µg/mL

system: Sindbis virus; assay: Antiviral activity against Sindbis virus infected in African green monkey Vero cells assessed as reduction in virus-induced cytopathic effect incubated for 3 to 6 days by light microscopic analysis; type: functional, organism-based; conditions: not given; procedure, shortened: as §2

SMILES | EC50
CCCN1C(=O)CS/C1=N\NC(=O)c1[nH]c2ccc(F)cc2c1-c1ccccc1 | > 100 µg/mL

system: Human alphaherpesvirus 1; assay: Antiviral activity against Herpes simplex virus 1 infected in human HEL cells assessed as reduction in virus-induced cytopathic effect incubated for 3 to 6 days by light microscopic analysis; type: functional, cell-based; conditions: Human alphaherpesvirus 1, HEL

SMILES | EC50
CCCN1C(=O)CS/C1=N\NC(=O)c1[nH]c2ccc(F)cc2c1-c1ccccc1 | > 100 µg/mL

system: Mammalian orthoreovirus 1; assay: Antiviral activity against Mammalian orthoreovirus 1 infected in African green monkey Vero cells assessed as reduction in virus-induced cytopathic effect incubated for 3 to 6 days by light microscopic analysis; type: functional, organism-based; conditions: Mammalian orthoreovirus 1, Vero

SMILES | EC50
CCCN1C(=O)CS/C1=N\NC(=O)c1[nH]c2ccc(F)cc2c1-c1ccccc1 | > 100 µg/mL

system: not listed separately; assay: Cytotoxicity against cat CRFK cells assessed as reduction in cell viability incubated for 3 to 6 days by MTS assay; type: cell-based, Felis catus; conditions: crfk, time 3-6 day; procedure, shortened: as §3

SMILES | CC50
CCCN1C(=O)CS/C1=N\NC(=O)c1[nH]c2ccc(F)cc2c1-c1ccccc1 | > 100 µg/mL

— ChEMBL document CHEMBL4715693, “Synthesis and antiviral properties of novel indole-based thiosemicarbazides and 4-thiazolidinones” (Bioorg Med Chem, 2016)
